Assay results reported in ChEMBL document CHEMBL2010712, “Design and synthesis of orally available MEK inhibitors with potent in vivo antitumor efficacy” (Bioorg Med Chem Lett, 2012).
Activity calls are given as the source filed them. The calls are words filed in the database; no cut-off is given here.

Key:
[1] = molecular target: RAF proto-oncogene serine/threonine-protein kinase (Homo sapiens) (UniProt P04049); assay: Inhibition of c-RAF at 10 uM
[2] = molecular target: Serine/threonine-protein kinase PLK3 (Homo sapiens) (UniProt Q9H4B4); assay: Inhibition of PLK3 at 10 uM
[3] = molecular target: Angiopoietin-1 receptor (Homo sapiens) (UniProt Q02763); assay: Inhibition of Tie2 at 10 uM
[4] = molecular target: Tyrosine-protein kinase ABL1 (Homo sapiens) (UniProt P00519); assay: Inhibition of ABL1 at 10 uM
[5] = molecular target: T1, Dual specificity mitogen-activated protein kinase kinase 1 (Homo sapiens, UniProt Q02750); assay: Inhibition of MEK1-mediated ERK1 phosphorylation using IPTTPITTYFFFK-5FAM-COOH as substrate by fluorescent polarization assay
[6] = molecular target: Hepatocyte growth factor receptor (Homo sapiens) (UniProt P08581); assay: Inhibition of cMET at 10 uM
[7] = molecular target: Protein kinase C alpha type (Homo sapiens) (UniProt P17252); assay: Inhibition of PKCalpha at 10 uM
Rattus norvegicus = assay: Dose normalized AUC in rat at 1 mg/kg, iv and 5 mg/kg, po; format: ADME, organism-based; conditions: in vivo
A-375 = assay: Cytotoxicity against human A375 cells after 72 hrs by MTS assay; conditions: A-375, 72 h
[8] = molecular target: 3-phosphoinositide-dependent protein kinase 1 (Homo sapiens) (UniProt O15530); assay: Inhibition of PDK1 at 10 uM
[9] = molecular target: Glycogen synthase kinase-3 beta (Homo sapiens) (UniProt P49841); assay: Inhibition of GSK3beta at 10 uM
[10] = molecular target: T2, Tyrosine-protein kinase JAK3 (Homo sapiens) (UniProt P52333); assay: Inhibition of JAK3 at 10 uM
T2 sequence (whole entry): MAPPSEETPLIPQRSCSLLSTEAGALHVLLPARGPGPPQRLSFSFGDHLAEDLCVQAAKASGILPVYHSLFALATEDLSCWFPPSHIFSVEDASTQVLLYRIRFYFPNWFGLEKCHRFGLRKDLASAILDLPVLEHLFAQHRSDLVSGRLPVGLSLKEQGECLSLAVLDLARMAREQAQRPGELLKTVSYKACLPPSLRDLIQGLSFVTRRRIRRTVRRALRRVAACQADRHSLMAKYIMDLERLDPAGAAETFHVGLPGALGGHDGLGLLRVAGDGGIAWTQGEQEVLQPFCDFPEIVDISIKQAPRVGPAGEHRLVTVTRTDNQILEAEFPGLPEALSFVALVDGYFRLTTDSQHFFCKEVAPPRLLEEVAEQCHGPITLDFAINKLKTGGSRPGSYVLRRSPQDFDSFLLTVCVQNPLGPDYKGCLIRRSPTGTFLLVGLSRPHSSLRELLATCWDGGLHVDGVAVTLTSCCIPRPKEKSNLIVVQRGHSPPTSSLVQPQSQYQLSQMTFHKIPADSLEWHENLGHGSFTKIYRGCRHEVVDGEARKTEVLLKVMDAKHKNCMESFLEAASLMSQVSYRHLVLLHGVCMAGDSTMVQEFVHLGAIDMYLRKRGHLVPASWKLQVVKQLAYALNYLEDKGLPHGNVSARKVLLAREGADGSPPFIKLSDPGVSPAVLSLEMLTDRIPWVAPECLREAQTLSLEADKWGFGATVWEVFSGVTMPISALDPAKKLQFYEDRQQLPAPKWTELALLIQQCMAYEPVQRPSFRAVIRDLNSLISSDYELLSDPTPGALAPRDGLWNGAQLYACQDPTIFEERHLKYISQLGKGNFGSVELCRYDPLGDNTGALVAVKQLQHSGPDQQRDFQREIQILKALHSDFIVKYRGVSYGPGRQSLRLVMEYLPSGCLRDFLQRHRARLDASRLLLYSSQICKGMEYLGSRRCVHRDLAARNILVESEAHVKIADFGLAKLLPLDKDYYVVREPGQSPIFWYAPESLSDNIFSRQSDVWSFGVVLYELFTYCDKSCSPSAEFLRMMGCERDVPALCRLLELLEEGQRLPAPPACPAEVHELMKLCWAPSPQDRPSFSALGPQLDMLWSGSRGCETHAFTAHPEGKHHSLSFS

[11] = Half life in human liver microsomes; format: ADME, Microsome
[12] = Oral bioavailability in rat at 5 mg/kg; format: ADME, organism-based; conditions: in vivo
[13] = molecular target: Calcium/calmodulin-dependent protein kinase type 1D (Homo sapiens) (UniProt Q8IU85); assay: Inhibition of CAMK1delta at 10 uM
[14] = molecular target: Proto-oncogene tyrosine-protein kinase Src (Homo sapiens) (UniProt P12931); assay: Inhibition of cSRC at 10 uM
[15] = molecular target: Platelet-derived growth factor receptor beta (Homo sapiens) (UniProt P09619); assay: Inhibition of PDGFRbeta at 10 uM
[16] = Clearance in rat at 1 mg/kg, iv and 5 mg/kg, po; format: ADME, organism-based; conditions: in vivo
[17] = molecular target: Mitogen-activated protein kinase 14 (Homo sapiens) (UniProt Q16539); assay: Inhibition of p38alpha at 10 uM
[18] = Volume of distribution at steady state in rat at 1 mg/kg, iv and 5 mg/kg, po; format: ADME, organism-based; conditions: in vivo, read-out: Vdss
[19] = molecular target: Insulin receptor (Homo sapiens) (UniProt P06213); assay: Inhibition of IR at 10 uM
[20] = molecular target: RAC-gamma serine/threonine-protein kinase (Homo sapiens) (UniProt Q9Y243); assay: Inhibition of AKT3 at 10 uM
[21] = molecular target: Tyrosine-protein kinase SYK (Homo sapiens) (UniProt P43405); assay: Inhibition of Syk at 10 uM
[22] = Half life in rat liver microsomes; format: ADME, Microsome
COLO 205 = assay: Cytotoxicity against human COLO205 cells after 72 hrs by MTS assay; conditions: COLO 205, 72 h
[23] = Inhibition of cytochrome P450 at 10 uM; format: ADME
[24] = molecular target: Cyclin-dependent kinase 2/cyclin A (Homo sapiens) (UniProt P24941+P20248+P78396); assay: Inhibition of CDK2/cyclin A at 10 uM; format: protein-complex assay
[25] = molecular target: Epidermal growth factor receptor (Homo sapiens) (UniProt P00533); assay: Inhibition of EGFR at 10 uM
[26] = molecular target: T1, Dual specificity mitogen-activated protein kinase kinase 1; assay: Inhibition of MEK1-mediated Erk1/2 phosphorylation in human HT-29 cells at 30 mg/kg measured after 4 hrs by in vivo pharmacodynamic model; format: organism-based; set-up: dose 30 mg/kg
Method in brief: (§1)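 In vivo pharmacodynamic study: p-ERK1/2 suppression measured 4 h after dosing across a dose response and related to compound plasma concentration.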

HL-60 = assay: Antitumor activity against human HL60 cells xenograft model assessed as inhibition of tumor regression at 10 mg/kg, po; format: functional, organism-based; set-up: dose 10 mg/kg
Method in brief: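 HL-60 (NRAS) xenograft; compound given orally once daily at maximum tolerated dose over days 12–25 after tumor implant; tumor response followed versus control, complete regressions counted per group.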

[27] = molecular target: T1, Dual specificity mitogen-activated protein kinase kinase 1; assay: Inhibition of MEK1-mediated Erk1/2 phosphorylation in human HT-29 cells at 3 mg/kg plasma concentration measured after 4 hrs by in vivo pharmacodynamic model; format: organism-based; set-up: dose 3 mg/kg; method in brief: as §1

Glycogen synthase kinase-3 beta (Homo sapiens), sequence (P49841 whole entry, looked up): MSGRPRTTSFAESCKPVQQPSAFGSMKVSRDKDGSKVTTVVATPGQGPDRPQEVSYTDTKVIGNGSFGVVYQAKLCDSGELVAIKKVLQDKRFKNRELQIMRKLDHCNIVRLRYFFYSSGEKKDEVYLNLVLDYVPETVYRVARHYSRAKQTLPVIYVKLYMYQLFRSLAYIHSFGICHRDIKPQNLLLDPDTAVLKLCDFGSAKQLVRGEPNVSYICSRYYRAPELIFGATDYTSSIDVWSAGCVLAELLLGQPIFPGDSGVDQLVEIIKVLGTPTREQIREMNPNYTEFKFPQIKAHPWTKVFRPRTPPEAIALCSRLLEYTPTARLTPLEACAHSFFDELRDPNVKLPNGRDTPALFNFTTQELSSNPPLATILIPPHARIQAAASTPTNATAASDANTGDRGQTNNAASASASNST
Serine/threonine-protein kinase PLK3 (Homo sapiens), sequence (Q9H4B4 whole entry, looked up): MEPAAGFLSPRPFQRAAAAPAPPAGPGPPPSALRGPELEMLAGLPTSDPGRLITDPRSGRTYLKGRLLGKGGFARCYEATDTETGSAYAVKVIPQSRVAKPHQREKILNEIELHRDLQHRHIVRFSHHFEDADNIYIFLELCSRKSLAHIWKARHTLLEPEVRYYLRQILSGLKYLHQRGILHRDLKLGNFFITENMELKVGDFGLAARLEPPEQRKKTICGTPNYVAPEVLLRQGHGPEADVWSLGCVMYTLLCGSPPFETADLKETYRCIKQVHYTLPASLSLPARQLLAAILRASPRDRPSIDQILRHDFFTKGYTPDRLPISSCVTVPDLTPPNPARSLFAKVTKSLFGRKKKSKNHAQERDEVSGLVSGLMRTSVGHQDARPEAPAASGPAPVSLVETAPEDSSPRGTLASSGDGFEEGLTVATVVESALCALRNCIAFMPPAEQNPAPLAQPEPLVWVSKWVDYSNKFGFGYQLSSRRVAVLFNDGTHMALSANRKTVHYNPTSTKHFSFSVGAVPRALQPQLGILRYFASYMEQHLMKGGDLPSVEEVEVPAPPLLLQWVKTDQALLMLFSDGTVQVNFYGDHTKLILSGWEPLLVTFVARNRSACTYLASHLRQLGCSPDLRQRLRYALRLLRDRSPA
Tyrosine-protein kinase ABL1 (Homo sapiens), sequence (P00519 whole entry): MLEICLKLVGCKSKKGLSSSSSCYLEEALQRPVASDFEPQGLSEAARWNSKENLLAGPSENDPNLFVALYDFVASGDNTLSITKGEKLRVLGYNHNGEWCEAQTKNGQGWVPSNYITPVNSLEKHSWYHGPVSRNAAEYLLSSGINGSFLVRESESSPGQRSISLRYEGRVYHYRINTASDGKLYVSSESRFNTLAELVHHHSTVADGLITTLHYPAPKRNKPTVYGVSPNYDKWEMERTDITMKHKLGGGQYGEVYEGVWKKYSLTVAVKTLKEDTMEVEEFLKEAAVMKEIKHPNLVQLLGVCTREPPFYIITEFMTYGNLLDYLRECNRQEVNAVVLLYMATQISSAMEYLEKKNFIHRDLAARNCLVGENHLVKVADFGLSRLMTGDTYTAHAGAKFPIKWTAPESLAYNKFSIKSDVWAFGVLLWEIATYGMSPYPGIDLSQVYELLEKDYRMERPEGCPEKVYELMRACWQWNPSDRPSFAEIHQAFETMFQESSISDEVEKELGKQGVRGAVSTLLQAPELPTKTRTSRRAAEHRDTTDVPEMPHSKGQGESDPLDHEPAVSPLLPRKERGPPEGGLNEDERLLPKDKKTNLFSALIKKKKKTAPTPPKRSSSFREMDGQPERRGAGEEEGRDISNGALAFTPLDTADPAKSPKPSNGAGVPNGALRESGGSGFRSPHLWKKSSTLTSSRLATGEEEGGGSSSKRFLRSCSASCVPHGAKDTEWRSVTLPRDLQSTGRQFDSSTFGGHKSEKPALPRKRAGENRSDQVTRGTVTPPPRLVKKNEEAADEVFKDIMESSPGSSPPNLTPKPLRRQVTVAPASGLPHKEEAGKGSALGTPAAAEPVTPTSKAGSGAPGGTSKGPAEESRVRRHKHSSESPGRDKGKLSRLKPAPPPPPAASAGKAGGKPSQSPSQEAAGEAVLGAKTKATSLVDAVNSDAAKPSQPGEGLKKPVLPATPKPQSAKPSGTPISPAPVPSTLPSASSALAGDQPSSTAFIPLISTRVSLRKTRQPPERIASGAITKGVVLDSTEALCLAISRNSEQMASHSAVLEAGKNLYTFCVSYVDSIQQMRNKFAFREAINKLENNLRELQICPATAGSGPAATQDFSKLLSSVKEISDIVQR
Insulin receptor (Homo sapiens), sequence (P06213 28-758 limits assumed): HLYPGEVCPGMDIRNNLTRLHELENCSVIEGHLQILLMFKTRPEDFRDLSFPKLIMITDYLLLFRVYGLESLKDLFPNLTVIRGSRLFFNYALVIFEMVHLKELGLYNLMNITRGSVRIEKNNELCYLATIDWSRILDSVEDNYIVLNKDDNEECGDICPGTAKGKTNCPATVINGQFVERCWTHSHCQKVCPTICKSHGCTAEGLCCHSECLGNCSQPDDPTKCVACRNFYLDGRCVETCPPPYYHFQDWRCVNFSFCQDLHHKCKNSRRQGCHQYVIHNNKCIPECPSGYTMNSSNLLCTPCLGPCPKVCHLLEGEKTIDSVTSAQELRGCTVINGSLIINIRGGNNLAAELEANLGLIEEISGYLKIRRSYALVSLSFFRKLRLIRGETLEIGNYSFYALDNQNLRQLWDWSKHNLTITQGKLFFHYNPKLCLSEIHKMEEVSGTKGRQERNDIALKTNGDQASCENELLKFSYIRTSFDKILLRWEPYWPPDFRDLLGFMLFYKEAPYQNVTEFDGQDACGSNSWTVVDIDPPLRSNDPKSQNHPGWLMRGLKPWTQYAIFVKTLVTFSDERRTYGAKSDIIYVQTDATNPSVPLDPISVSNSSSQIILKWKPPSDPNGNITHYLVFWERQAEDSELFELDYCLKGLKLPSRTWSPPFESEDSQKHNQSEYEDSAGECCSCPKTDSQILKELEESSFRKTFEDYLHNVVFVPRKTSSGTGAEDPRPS
Insulin receptor (Homo sapiens), sequence (P06213 763-1382 limits assumed): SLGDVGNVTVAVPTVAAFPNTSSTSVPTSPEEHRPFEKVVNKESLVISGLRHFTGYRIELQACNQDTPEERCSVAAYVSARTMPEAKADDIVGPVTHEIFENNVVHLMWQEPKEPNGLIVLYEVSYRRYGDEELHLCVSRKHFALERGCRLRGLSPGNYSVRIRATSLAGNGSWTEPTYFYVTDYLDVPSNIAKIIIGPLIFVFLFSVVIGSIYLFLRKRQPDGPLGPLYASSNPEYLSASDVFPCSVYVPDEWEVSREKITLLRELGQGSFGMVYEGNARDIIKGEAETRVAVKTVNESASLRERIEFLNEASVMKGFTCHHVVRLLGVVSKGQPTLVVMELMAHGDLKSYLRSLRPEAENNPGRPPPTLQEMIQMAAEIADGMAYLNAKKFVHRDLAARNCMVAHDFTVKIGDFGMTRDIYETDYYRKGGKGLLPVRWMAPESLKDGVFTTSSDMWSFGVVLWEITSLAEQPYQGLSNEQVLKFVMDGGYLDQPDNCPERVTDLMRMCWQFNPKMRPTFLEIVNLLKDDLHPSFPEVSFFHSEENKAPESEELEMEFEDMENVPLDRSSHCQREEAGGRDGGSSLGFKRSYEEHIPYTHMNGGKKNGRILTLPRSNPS
T1 sequence (Q02750 whole entry): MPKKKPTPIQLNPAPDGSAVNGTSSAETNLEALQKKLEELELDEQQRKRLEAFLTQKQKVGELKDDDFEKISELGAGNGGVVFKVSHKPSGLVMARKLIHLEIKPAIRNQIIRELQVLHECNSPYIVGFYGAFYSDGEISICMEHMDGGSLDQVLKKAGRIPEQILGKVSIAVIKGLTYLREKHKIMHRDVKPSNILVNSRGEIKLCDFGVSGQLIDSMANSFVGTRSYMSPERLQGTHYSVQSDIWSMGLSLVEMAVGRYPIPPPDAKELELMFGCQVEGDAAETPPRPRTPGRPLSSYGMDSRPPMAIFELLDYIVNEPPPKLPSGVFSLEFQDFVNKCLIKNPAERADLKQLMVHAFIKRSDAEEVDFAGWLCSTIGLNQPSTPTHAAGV
Mitogen-activated protein kinase 14 (Homo sapiens), sequence (Q16539 whole entry): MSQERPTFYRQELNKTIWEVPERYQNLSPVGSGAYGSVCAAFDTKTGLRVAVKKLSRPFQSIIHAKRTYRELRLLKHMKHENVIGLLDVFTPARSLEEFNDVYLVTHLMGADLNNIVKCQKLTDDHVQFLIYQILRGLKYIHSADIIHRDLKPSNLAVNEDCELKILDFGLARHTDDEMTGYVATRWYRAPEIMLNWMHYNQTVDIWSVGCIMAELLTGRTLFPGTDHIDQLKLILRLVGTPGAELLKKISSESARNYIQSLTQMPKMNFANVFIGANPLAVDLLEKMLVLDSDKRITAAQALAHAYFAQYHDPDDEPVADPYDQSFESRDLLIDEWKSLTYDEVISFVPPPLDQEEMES
RAC-gamma serine/threonine-protein kinase (Homo sapiens), sequence (Q9Y243 whole entry): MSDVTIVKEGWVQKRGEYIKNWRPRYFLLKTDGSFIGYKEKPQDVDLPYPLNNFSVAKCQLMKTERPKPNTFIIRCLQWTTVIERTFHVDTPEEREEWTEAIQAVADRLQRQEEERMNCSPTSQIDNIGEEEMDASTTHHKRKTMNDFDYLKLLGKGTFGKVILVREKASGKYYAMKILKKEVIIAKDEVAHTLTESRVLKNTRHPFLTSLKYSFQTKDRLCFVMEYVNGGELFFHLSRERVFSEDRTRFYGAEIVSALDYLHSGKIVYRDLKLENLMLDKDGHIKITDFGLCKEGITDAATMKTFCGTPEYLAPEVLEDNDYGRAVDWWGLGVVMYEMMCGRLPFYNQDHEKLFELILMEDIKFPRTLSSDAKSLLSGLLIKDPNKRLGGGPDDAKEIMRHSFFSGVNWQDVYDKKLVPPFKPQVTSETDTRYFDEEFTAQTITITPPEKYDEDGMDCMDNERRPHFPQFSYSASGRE

## C#Cc1ccc(Nc2c(C(=O)NOCCO)c3c(n2C)C(=O)CC3)c(F)c1
[1]
  inhibition: inactive
[2]
  inhibition: inactive
[3]
  inhibition: inactive
[4]
  inhibition: inactive
[5]
  IC50: 0.036 µM
[6]
  inhibition: inactive
[7]
  inhibition: inactive
Rattus norvegicus
  AUC/dose: 512 ng·h/mL/mg/kg
A-375
  EC50: 0.034 µM
[8]
  inhibition: inactive
[9]
  inhibition: inactive
[10]
  inhibition: inactive
[11]
  half-life: 1.78 h
[12]
  bioavailability: 51%
[13]
  inhibition: inactive
[14]
  inhibition: inactive
[15]
  inhibition: inactive
[16]
  clearance: 15.6 mL/min/kg
[17]
  inhibition: inactive
[18]
  Vd: 1.19 L/kg
[19]
  inhibition: inactive
[20]
  inhibition: inactive
[21]
  inhibition: inactive
[22]
  half-life: 2.5 h
COLO 205
  EC50: 0.017 µM
[23]
  inhibition (INH): Not Active
[24]
  inhibition: inactive
[25]
  inhibition: inactive

## C#Cc1ccc(Nc2c(C(=O)NOCCO)c3c(n2C)C(=O)CCC3)c(F)c1
[1]
  inhibition: inactive
[2]
  inhibition: inactive
[3]
  inhibition: inactive
[4]
  inhibition: inactive
[26]
  inhibition: Active
[5]
  IC50: 0.032 µM
[6]
  inhibition: inactive
[7]
  inhibition: inactive
Rattus norvegicus
  AUC/dose: 1670 ng·h/mL/mg/kg
A-375
  EC50: 0.015 µM
[8]
  inhibition: inactive
[9]
  inhibition: inactive
[10]
  inhibition: inactive
[11]
  half-life: 0.567 h
[12]
  bioavailability: 61%
[13]
  inhibition: inactive
[14]
  inhibition: inactive
[15]
  inhibition: inactive
[16]
  clearance: 5.9 mL/min/kg
[17]
  inhibition: inactive
[18]
  Vd: 0.596 L/kg
[19]
  inhibition: inactive
[20]
  inhibition: inactive
[21]
  inhibition: inactive
[22]
  half-life: 0.633 h
COLO 205
  EC50: 0.01 µM
[23]
  inhibition (INH): Not Active
[24]
  inhibition: inactive
[25]
  inhibition: inactive

## O=C(NOCCO)c1c(Nc2ccc(I)cc2F)c(F)c(=O)n2c1CCC2
[1]
  inhibition: inactive
[2]
  inhibition: inactive
[3]
  inhibition: inactive
[4]
  inhibition: inactive
[5]
  IC50: 0.025 µM
[6]
  inhibition: inactive
[7]
  inhibition: inactive
Rattus norvegicus
  AUC/dose: 262 ng·h/mL/mg/kg
A-375
  EC50: 0.003 µM
[8]
  inhibition: inactive
[9]
  inhibition: inactive
[10]
  inhibition: inactive
[11]
  half-life: > 3.33 h
[12]
  bioavailability: 21%
[13]
  inhibition: inactive
[14]
  inhibition: inactive
[15]
  inhibition: inactive
[16]
  clearance: 12.9 mL/min/kg
[17]
  inhibition: inactive
[18]
  Vd: 0.745 L/kg
[19]
  inhibition: inactive
[20]
  inhibition: inactive
[21]
  inhibition: inactive
[22]
  half-life: 2.07 h
COLO 205
  EC50: 0.001 µM
[23]
  inhibition (INH): Not Active
[24]
  inhibition: inactive
[25]
  inhibition: inactive

## Cc1c(Nc2ccc(I)cc2F)c(C(=O)NOCCO)c2n(c1=O)CCC2
[1]
  inhibition: inactive
[2]
  inhibition: inactive
[3]
  inhibition: inactive
[4]
  inhibition: inactive
HL-60
  inhibition: Active
[5]
  IC50: 0.038 µM
[6]
  inhibition: inactive
[7]
  inhibition: inactive
Rattus norvegicus
  AUC/dose: 204 ng·h/mL/mg/kg
A-375
  EC50: 0.002 µM
[8]
  inhibition: inactive
[9]
  inhibition: inactive
[10]
  inhibition: inactive
[11]
  half-life: 1.65 h
[12]
  bioavailability: 29%
[13]
  inhibition: inactive
[14]
  inhibition: inactive
[15]
  inhibition: inactive
[16]
  clearance: 21.4 mL/min/kg
[17]
  inhibition: inactive
[18]
  Vd: 0.971 L/kg
[19]
  inhibition: inactive
[20]
  inhibition: inactive
[21]
  inhibition: inactive
[22]
  half-life: 0.667 h
[27]
  inhibition: Active
COLO 205
  EC50: 0.001 µM
[23]
  inhibition (INH): Not Active
[24]
  inhibition: inactive
[25]
  inhibition: inactive
